The results in this text go back to ChEMBL document CHEMBL4513216, “Probing the Open Global Health Chemical Diversity Library for Multistage-Active Starting Points for Next-Generation Antimalarials” (ACS Infect Dis, 2020).

This series can be described thus: Toxicity liver stage against HepG2, at 10uM. In kind it is cell-based. Details: test concentration 10 uM, cell line HepG2-A16-CD81EGFP. As to conditions: human, HepG2-A16-CD81EGFP cells; read-out: INHIBITION
An outline of the steps: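 Uninfected HepG2-A16-CD81EGFP cells, 3 × 10^3 per well, 1536-well, plated on prespotted compound at 10 μM final, parasite-free screening media added to match infected plates; puromycin 10 μM positive, DMSO 0.5% negative; run in parallel with 48 h PbLuc assay at 37 °C, 5% CO2; viability by CellTiter-Glo luminescence, normalized to controls.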
On to `Cc1noc(C)c1CN1CCCC1c1c(C)nn(C)c1Cl` (stereo unspecified), for which the cytotoxicity at 10 µM was -2%.
Take `Cn1nc(C2CCN(C(=O)CN3CCCCC3)CC2)c2cccnc21`: the cytotoxicity at 10 µM was -30.1%.
Next, `Cc1csc2c(C3CCCN(C(=O)CCCn4cncn4)C3)nc(C)n12` (stereo unspecified): 7.69%; `O=C(NC1CC1)[C@H]1C[C@H]2OCC[C@H]2N(CC2CCOCC2)C1`: 2.98%; `CCNc1ncc(C(=O)N2CCC(c3ccccc3C(=O)O)C2)cn1` (stereo unspecified): -6.41%.
On to `O=C(c1cnc(-c2ccco2)s1)N1CCOc2ncccc21`, for which the cytotoxicity at 10 µM amounted to 7.48%.
For the compound `Cc1ccc(C(=O)N2CCC3(CC2)CC(c2ccccc2)C(=O)N3)o1` (stereo unspecified), the cytotoxicity at 10 µM is 11.1%.
In the case of `CCc1cc(N(C)Cc2ccno2)n2nc(C)c(C)c2n1`, the cytotoxicity at 10 µM was found to be 1.35%.
Next, `O=C(C1CCC2(CCN(c3nncs3)CC2)C1)N1CCCC1` (stereo unspecified): 9.43%; `COCCN1CCC(NCc2cc(F)ccc2F)C1` (stereo unspecified): -21.9%; `CCc1nnc(S(=O)(=O)Cc2cc(Cl)c3c(c2)OCO3)n1C`: -46.3%.
`Cc1cc(C)n(C2CCCN(C(=O)c3ccn(C)c(=O)c3)C2)n1` (stereo unspecified): the cytotoxicity at 10 µM is -5.72%.
As for `NCc1ccnc(Oc2ccc(F)cc2)c1`, the cytotoxicity at 10 µM was determined as 12.4%.
On to `Cc1ncsc1CN1CCOC(C)(C(=O)N2CCOCC2)C1` (stereo unspecified), for which the cytotoxicity at 10 µM is -1.95%.
The same measure for `Cc1nn(C)c(Cl)c1C1CCCN1C(=O)c1cnn(C)c1C1CC1` (stereo unspecified): 1.99%; for `CC(C)c1noc(CN2CCN(C(=O)c3cc(Cl)ccc3F)CC2)n1`: -6.8%.
Next, `OC(COCc1cccs1)CSc1nnc2ccccn12` (stereo unspecified): 1.66%; `O=C(Cc1ccc(F)cc1)NCC1CCN(Cc2ccsc2)CC1`: -7.15%; `Cc1cccc(NC(=O)CN(C)C(=O)c2ccc(-n3cccc3)nc2)n1`: -4.4%.
Take `C[C@H]1C[C@@H]2CCN(C(=O)c3ccncc3)C[C@H]2O1`: the cytotoxicity at 10 µM was -1.02%.
The same measure for `N#Cc1cccc(N2CCCC3(C2)CN(c2nncs2)CCO3)c1` (stereo unspecified): 0.922%; for `O=C(Cn1c(=O)n(Cc2ccco2)c2ncccc21)Nc1ccccn1`: 0.822%; for `COCC(O)CN1CCC(=O)N(CC(=O)C(C)(C)C)Cc2ccccc21` (stereo unspecified): 6.31%.
Next, `NC(=O)c1cncc(N2CCN(Cc3ccc(F)cc3Cl)CC2)n1`: 11.8%.
As to `O=c1c(S(=O)(=O)N2CCCC2)cccn1Cc1ccc(F)cc1Cl`, the cytotoxicity at 10 µM was determined as 12%.
As to `CCC(=O)N(C)C1CCN(Cc2ncc(C)c(OC)c2C)CC1`, the cytotoxicity at 10 µM is -9.86%.
Next, `COc1ccc(F)c(F)c1CN1CCN(CC(C)C)C(=O)C1C` (stereo unspecified): -6.29%; `CCc1ccc(C(=O)N2CCCN(Cc3csc(CC)n3)CC2)o1`: -1.86%; `O=S(=O)(CC1CC1)c1ncc(CN2CCSCC2)n1CC1CCCO1` (stereo unspecified): -1.07%.
For `O=C(O)[C@@H]1CN(C(=O)Cc2ccccc2Cl)C[C@H]1C1CC1`, the cytotoxicity at 10 µM is 9.53%.
Next, `CC1CCCCN1CCNC(=O)c1ccn(-c2ccccc2)n1` (stereo unspecified): -15.2%; `COc1ccccc1NC(=O)c1[nH]nc(C(C)C)c1Br`: 8.24%.
With `Cc1nn(C(C)C)c(C)c1NC(=O)c1ccncc1`, the cytotoxicity at 10 µM was -17.3%.
The same measure for `Cn1cc(S(=O)(=O)N2CCC(OCCCc3ccccc3)C2)cn1` (stereo unspecified): 8.93%; for `CC(C)c1nnc(NC(=O)NCc2ccc(CO)c(F)c2)s1`: 6.54%.
The same measure for `Cc1ccccc1CC(=O)NCc1cnc(CC2CCN(C)CC2)cn1`: -1.25%; for `Cc1ccc(NC(=O)NCC2(O)CCCC2)cc1C`: -6.8%; for `COCCN1CCC1c1cc(NC2CCCC2)nc(C)n1` (stereo unspecified): 0.994%.
Next, `CC(C)C1CN(C(=O)c2ccc(C(N)=O)cc2)CCS1` (stereo unspecified): -4.03%; `COc1ccc(N2CCCN(CC(=O)N3CCNC(=O)C3)CC2)cc1`: 6.06%; `O=C(Cn1c(C(F)F)cc2cccnc21)NC1CCCC1`: -22.2%.
Regarding `CC(C)CCN1CC[C@H](c2nnc(Cc3c[nH]c4ccccc34)o2)C1`, the cytotoxicity at 10 µM was 0.167%.
Next, `O=C(NCCCc1ccccn1)c1cn(CCN2CCNCC2)nn1`: -3.54%; `CCNc1cc2c(nn1)CCN(C(=O)c1cc(C)no1)C2`: -14.5%; `O=S(=O)(NCC1CCN(c2cnccn2)CC1)c1ccc(F)c(Cl)c1`: 11.6%.
On to `CCOC1COC2(CCN(C(=O)c3cccc(C)n3)CC2)C1` (stereo unspecified), for which the cytotoxicity at 10 µM worked out at 6.24%.
Next, `CCc1cn[nH]c1C1CCN(C(=O)c2cc(C(C)=O)c(C)[nH]c2=O)CC1`: -2.23%; `CC(O)CNC(=O)Nc1ccc(Br)cc1Br` (stereo unspecified): -1.45%; `C[C@@H]1C[C@H](C(F)(F)F)n2nc(C3CCN(C(=O)C(C)(C)C)CC3)cc2N1`: -32.8%.
The same measure for `CCS(=O)(=O)c1ccc2oc([C@H]3CCN(Cc4ccccn4)C3)nc2c1`: -0.125%; for `CN1CCC2(CC1)CN(C(=O)c1cccnc1)Cc1ccccc12`: -66.2%; for `Cc1ncccc1NC(=O)C1=NOC2(CCN(Cc3nccs3)C2)C1` (stereo unspecified): 2.11%.
Take `CC(C)N1CCOC(CC(=O)N2CC(c3ccncc3)C2)C1` (stereo unspecified): the cytotoxicity at 10 µM is 7.44%.
Next, `CC(C)CC(=O)N1CC(=O)N(Cc2ccco2)CC(O)C1` (stereo unspecified): -8.23%; `Cn1c(=O)oc2cc(S(=O)(=O)N3CCC(c4ccccc4)C3)c(Cl)cc21` (stereo unspecified): 12.4%; `O=C(c1cc(F)cc2[nH]cnc12)N1CCCCC1Cn1cccn1` (stereo unspecified): 16.5%.
Next, `CNC(=O)CCc1cc(C)nc(C2CCCN2)n1` (stereo unspecified): 1.77%.
Next, `CC(=O)NCC(=O)N1CCN(Cc2ccncc2)c2ncccc2C1`: -90.3%; `Cc1noc(C2CCCN(C(=O)c3cc(Cl)cn3C)C2)n1` (stereo unspecified): 1.33%.
Consider `O=C(Nc1cccnn1)NC(CCCO)c1ccccc1` (stereo unspecified), for which the cytotoxicity at 10 µM was -0.908%.
The same measure for `Cc1csc2cc(C(=O)NC3CC3)cnc12`: -0.697%; for `CCc1nc2n(n1)CC(NCc1cn(C)nc1-c1cccnc1)CC2` (stereo unspecified): -5.95%; for `COCCn1c(=O)n(C)c(=O)c2ccc(C3CCN(C(C)=O)CC3)nc21`: 4.89%.
With `CN1CCN(C)C2(CCN(Cc3ccsc3)CC2)C1=O`, the cytotoxicity at 10 µM came out at 0.0221%.
For `O=C(NCc1ccc(N2CC=CC2)cc1)Nc1nnc(C2CC2)s1`, the cytotoxicity at 10 µM turned out to be 7.25%.
Next, `Cc1nccn1CC1CCN(C(=O)Cc2ccccc2)CC1`: -17%; `COCCN1C(=O)C2(CCC(C(=O)Nc3ccc(C)cc3)CC2)N=C1C` (stereo unspecified): 12.3%.
Consider `CNC(=O)C(C)(C)CNC(=O)Nc1cc(C)ccn1`, for which the cytotoxicity at 10 µM was found to be 11.7%.
Next, `CN(CCc1ccccc1)Cc1c(C2CCOCC2)[nH]c2ncccc12`: 4.21%; `O=C(NCCC(=O)N1CCCCCCC1)c1ccoc1`: -22.2%.
As for `CN(C)c1cc(NCc2cnc3n2CCN(CC2CC2)CC3)ncn1`, the cytotoxicity at 10 µM was -2.57%.
